From PMC12777986 (RSC Medicinal Chemistry, 2025)
“Also recorded” adds a separate entry of the source.

Legend:
[1] = molecular target: cloned hERG potassium channels (Homo sapiens, UniProt Q12809); test: hERG assay, automated patch clamp; assay type: cell-based
How it was run: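 Automated parallel patch clamp (QPatch II) was run at room temperature on HEK293 cells expressing KCNH2. Compound was applied at 0.1, 1, 10 and 100 μM (n ≥ 3), at least 6 min per concentration, from DMSO stocks diluted into HEPES-buffered saline. Cisapride 0.05 μM served as positive control. % current inhibition came from steady-state currents before and after each application.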

CYP2C19 = CYP2C19 (Homo sapiens, UniProt P33261); test: Human liver microsome CYP inhibition assay, CYP2C19; assay type: biochemical; conditions: human liver microsomes
How it was run: (§1)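 Human liver microsomes were mixed with an isoform-specific CYP substrate and either compound or a positive-control inhibitor, then pre-incubated at 37 °C for 30 min. Reactions were started by adding an NADPH-regenerating system.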

CYP2C9 = CYP2C9 (Homo sapiens, UniProt P11712); test: Human liver microsome CYP inhibition assay, CYP2C9; assay type: biochemical; conditions: human liver microsomes
How it was run: as §1

CYP2B6 = molecular target: T1, CYP2B6 (Homo sapiens, UniProt P20813); test: Human liver microsome CYP inhibition assay, CYP2B6; assay type: biochemical; conditions: human liver microsomes
T1 sequence (P20813 1-491): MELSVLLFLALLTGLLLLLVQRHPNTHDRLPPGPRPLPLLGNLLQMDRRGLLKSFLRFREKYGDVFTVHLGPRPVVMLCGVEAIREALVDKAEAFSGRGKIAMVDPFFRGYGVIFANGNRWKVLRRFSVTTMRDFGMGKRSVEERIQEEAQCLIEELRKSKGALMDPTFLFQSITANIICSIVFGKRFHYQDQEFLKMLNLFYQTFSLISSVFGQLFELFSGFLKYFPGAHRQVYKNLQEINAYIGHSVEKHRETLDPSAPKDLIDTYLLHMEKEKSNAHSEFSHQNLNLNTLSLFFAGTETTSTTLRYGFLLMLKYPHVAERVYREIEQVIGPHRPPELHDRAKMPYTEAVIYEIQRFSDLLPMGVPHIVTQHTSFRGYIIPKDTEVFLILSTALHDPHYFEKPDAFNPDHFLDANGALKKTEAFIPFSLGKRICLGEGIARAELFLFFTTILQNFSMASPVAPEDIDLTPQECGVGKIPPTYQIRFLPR
How it was run: as §1

CYP3A4 = CYP3A4 (Homo sapiens, UniProt P08684); test: Human liver microsome CYP inhibition assay, CYP3A4; assay type: biochemical; conditions: human liver microsomes
How it was run: as §1

[2] = Plasma protein binding, rapid equilibrium dialysis; assay type: in vitro ADME; conditions: human, pH 7.4
How it was run: (§2)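 Equilibrium dialysis (RED): compound was spiked at 2 μM into human or CD1 mouse plasma against PBS pH 7.4. Warfarin served as positive control. Plates were shaken gently at 37 °C for 6 h, and both chambers were quantified by LC–MS to give the unbound fraction.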

[3] = Single-dose pharmacokinetics in mice; assay type: in vivo, male CD1 mice
PCFT transporter = molecular target: T2, PCFT transporter (Homo sapiens, UniProt Q96NT5); test: Folate uptake assay in Caco-2 cell monolayers; assay type: cell-based; conditions: Caco-2, pH 5.5, read-out: inhibition of folate uptake
T2 sequence (Q96NT5 1-459): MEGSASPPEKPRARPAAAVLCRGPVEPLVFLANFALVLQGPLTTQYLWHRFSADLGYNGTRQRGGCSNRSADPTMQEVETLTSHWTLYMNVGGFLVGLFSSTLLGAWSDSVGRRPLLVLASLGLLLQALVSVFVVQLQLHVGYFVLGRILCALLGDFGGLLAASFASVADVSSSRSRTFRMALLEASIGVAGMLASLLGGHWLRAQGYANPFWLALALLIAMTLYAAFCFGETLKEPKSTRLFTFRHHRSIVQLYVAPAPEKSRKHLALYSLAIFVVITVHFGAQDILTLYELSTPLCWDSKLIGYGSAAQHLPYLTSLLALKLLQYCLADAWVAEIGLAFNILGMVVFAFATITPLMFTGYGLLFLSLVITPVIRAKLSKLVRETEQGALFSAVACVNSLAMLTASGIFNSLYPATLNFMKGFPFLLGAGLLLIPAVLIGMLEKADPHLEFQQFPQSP
How it was run: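 Caco-2 cells were grown in high-glucose DMEM with 10% FBS, penicillin/streptomycin and NEAA, seeded at 3 × 10^4 cells/well and differentiated 8–10 days. Monolayers were pre-incubated 30 min at 37 °C in HBSS/10 mM MES pH 5.5 with compound (50 μM), pemetrexed or DMSO, then exposed 6 min to 10 nM [3H]folic acid ± inhibitor. Uptake was counted by scintillation, normalized to BCA protein and expressed as % of vehicle. Run in duplicate.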

[4] = Stability in mouse plasma; assay type: in vitro ADME, mouse (strain CD1); conditions: 2 μM, after 4 h
[5] = Single-dose safety observation and gross necropsy in mice; assay type: in vivo, male CD1 mice
How it was run: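 Male CD1 mice (n = 3/group) were housed individually in metabolic cages and fasted 4 h, with food returned 2 h post-dose. They received one oral gavage of 25, 50 or 100 mg kg−1 (2.5–10 mg mL−1; 10 mL kg−1) in 40% DMSO/60% 0.5% methyl cellulose. Animals were monitored 14 days and weighed pre-dose and on days 7 and 14. CO2 euthanasia was followed by gross necropsy.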

[6] = Stability in human plasma; assay type: in vitro ADME; conditions: 2 μM, after 4 h
CYP1A2 = molecular target: T3, CYP1A2 (Homo sapiens, UniProt P05177); test: Human liver microsome CYP inhibition assay, CYP1A2; assay type: biochemical; conditions: human liver microsomes
T3 sequence (P05177 1-516): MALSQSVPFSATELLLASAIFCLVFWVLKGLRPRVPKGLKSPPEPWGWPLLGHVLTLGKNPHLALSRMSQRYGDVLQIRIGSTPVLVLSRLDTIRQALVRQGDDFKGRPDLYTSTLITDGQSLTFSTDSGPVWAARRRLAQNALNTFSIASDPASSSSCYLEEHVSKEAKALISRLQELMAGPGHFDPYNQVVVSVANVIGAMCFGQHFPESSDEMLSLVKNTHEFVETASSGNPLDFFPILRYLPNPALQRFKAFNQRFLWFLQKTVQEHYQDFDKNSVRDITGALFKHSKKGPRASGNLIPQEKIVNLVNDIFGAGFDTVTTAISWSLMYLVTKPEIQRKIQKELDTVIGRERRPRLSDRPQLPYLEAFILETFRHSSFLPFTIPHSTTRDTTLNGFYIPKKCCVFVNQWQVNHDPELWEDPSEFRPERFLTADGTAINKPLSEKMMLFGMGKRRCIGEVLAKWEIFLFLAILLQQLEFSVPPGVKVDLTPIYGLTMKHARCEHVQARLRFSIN
How it was run: as §1

HepG2 cells = test: HepG2 cytotoxicity assay; assay type: cell-based, human; conditions: 50 μM
How it was run: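 HepG2 cells were kept in DMEM with 10% FBS and penicillin/streptomycin at 37 °C, 5% CO2, seeded ~5000 cells/well and allowed to attach overnight. Serial dilutions of compound in medium were added, with 0.1% DMSO vehicle and terfenadine as positive control. Viability was read by CellTiter-Glo ATP luminescence and normalized to vehicle as % viability per concentration.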

CYP2C8 = molecular target: T4, CYP2C8 (Homo sapiens, UniProt P10632); test: Human liver microsome CYP inhibition assay, CYP2C8; assay type: biochemical; conditions: human liver microsomes
T4 sequence (P10632 1-490): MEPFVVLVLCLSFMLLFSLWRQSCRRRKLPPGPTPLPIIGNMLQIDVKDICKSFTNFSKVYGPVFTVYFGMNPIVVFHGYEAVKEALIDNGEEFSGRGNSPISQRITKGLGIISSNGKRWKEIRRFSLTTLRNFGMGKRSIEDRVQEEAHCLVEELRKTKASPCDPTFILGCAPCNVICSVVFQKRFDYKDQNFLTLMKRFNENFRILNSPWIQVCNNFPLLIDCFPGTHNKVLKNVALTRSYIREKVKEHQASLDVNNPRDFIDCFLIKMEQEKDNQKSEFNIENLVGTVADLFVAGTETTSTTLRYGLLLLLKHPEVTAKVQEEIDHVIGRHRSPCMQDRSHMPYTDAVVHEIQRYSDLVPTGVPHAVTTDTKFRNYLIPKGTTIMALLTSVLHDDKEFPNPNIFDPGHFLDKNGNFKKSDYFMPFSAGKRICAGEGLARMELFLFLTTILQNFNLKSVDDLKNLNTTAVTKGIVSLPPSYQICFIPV
How it was run: as §1

C. elegans strain N2 = test: C. elegans lifespan assay; assay type: in vivo; conditions: for maximal lifespan: untreated 27 d
[7] = Bidirectional Caco-2 cell permeability assay; assay type: in vitro ADME; conditions: human
CYP2D6 = CYP2D6 (Homo sapiens, UniProt P10635); test: Human liver microsome CYP inhibition assay, CYP2D6; assay type: biochemical; conditions: human liver microsomes
How it was run: as §1

[8] = Plasma protein binding, rapid equilibrium dialysis; assay type: in vitro ADME, mouse (strain CD1); conditions: CD1, mouse, pH 7.4
How it was run: as §2

[9] = Stability in human liver microsomes; assay type: in vitro ADME; conditions: 2 μM, after 2 h
How it was run: (§3)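 Compound (2 μM) was incubated at 37 °C with human or CD1 mouse liver microsome suspension. The reaction was initiated by adding NADPH as CYP cofactor.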

[10] = Single-dose pharmacokinetics in rats; assay type: in vivo, male Sprague–Dawley rats; conditions: rats vs mice, oral single dose
How it was run: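 Male Sprague–Dawley rats with jugular vein cannulas (n = 3/group) were fasted overnight, with food returned 4 h post-dose. Single oral gavage of 100 or 200 mg kg−1 (10 or 20 mg mL−1; 10 mL kg−1) in 40% DMSO/60% 0.5% methyl cellulose. Cannula blood was drawn at 0.5, 1, 2, 4, 6, 8 and 24 h into K2EDTA, spun to plasma at 5 °C and stored at −70 °C for PK analysis.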

[11] = test system: Salmonella typhimurium tester strains TA98, TA100, TA1535, TA1537 and Escherichia coli strain WP2 uvrA; test: Ames bacterial reverse mutation assay; conditions: 1.4 × 10^−7 to 2.3 mM
[12] = Single-dose safety observation and gross necropsy in rats; assay type: in vivo, male Sprague–Dawley rats
How it was run: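 Male Sprague–Dawley rats (n = 3/group) were housed in metabolic cages and fasted overnight, with food returned 4 h post-dose. They received one oral gavage of 100 or 200 mg kg−1 (10 mL kg−1) in 40% DMSO/60% 0.5% methyl cellulose. Animals were monitored for 14 days, with body weight recorded before dosing and on days 7 and 14. Gross necropsy was done after CO2 euthanasia.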

[13] = Stability in mouse liver microsomes; assay type: in vitro ADME, mouse (strain CD1); conditions: 2 μM, after 2 h
How it was run: as §3

[14] = male, CD1, mouse, plasma, po, 100 mg/kg
[15] = monitored 14 days after single oral dose
[16] = continuous exposure, 50 and 100 μM

Sequence of CYP2C19 (P33261 whole entry, canonical isoform): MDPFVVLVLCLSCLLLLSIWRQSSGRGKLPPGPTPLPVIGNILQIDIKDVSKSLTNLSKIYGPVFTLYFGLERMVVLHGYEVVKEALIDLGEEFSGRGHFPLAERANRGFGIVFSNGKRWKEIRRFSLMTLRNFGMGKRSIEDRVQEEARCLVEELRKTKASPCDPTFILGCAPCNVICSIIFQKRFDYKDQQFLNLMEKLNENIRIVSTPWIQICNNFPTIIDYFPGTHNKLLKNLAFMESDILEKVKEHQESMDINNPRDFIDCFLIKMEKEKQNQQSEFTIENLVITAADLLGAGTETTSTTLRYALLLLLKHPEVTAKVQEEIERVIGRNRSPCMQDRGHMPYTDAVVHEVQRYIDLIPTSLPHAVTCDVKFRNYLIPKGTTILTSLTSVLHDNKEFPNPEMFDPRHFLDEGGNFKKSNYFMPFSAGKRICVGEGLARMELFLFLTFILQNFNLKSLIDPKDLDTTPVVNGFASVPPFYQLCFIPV
Sequence of cloned hERG potassium channels (Q12809 whole entry): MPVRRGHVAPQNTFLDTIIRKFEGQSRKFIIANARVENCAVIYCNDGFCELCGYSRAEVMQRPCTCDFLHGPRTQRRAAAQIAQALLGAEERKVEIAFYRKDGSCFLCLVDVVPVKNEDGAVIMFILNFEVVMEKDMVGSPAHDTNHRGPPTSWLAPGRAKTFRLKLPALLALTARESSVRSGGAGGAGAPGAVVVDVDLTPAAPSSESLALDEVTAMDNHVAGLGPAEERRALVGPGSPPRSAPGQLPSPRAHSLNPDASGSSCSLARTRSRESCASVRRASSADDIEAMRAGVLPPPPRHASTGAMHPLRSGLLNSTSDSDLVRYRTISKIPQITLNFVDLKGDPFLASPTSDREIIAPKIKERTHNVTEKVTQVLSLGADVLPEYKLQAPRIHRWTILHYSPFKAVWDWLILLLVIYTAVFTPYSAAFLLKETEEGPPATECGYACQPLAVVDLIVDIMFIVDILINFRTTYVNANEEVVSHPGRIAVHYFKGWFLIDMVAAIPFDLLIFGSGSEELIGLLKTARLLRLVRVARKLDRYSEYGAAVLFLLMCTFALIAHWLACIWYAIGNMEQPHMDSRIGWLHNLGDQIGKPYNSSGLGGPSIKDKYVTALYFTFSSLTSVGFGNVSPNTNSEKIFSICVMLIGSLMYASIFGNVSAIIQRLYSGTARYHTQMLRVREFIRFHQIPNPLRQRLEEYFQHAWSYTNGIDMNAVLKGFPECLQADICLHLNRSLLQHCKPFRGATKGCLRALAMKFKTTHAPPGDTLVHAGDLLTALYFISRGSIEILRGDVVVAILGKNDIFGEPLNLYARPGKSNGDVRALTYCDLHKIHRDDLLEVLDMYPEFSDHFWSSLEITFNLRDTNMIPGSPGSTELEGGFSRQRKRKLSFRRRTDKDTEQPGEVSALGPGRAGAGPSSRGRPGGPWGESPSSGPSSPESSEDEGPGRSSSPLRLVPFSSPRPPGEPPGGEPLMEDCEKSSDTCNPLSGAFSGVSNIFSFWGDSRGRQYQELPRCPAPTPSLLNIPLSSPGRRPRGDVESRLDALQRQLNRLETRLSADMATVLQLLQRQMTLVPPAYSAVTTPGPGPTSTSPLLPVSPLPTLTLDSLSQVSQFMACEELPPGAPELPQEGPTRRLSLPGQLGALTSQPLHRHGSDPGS
Sequence of CYP3A4 (P08684 whole entry): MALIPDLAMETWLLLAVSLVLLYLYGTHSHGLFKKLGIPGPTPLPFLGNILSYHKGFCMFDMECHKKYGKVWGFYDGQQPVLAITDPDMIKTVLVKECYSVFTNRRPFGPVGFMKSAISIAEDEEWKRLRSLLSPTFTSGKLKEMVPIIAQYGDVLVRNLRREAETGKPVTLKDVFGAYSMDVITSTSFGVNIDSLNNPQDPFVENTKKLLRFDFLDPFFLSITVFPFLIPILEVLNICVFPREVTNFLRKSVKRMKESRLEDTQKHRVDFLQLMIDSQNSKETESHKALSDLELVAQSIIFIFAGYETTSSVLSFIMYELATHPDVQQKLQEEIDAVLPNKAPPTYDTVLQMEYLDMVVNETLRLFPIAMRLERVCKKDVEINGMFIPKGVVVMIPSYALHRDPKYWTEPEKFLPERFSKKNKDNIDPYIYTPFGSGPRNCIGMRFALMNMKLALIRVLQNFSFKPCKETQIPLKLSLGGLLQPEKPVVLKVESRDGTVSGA
Sequence of CYP2C9 (P11712 whole entry): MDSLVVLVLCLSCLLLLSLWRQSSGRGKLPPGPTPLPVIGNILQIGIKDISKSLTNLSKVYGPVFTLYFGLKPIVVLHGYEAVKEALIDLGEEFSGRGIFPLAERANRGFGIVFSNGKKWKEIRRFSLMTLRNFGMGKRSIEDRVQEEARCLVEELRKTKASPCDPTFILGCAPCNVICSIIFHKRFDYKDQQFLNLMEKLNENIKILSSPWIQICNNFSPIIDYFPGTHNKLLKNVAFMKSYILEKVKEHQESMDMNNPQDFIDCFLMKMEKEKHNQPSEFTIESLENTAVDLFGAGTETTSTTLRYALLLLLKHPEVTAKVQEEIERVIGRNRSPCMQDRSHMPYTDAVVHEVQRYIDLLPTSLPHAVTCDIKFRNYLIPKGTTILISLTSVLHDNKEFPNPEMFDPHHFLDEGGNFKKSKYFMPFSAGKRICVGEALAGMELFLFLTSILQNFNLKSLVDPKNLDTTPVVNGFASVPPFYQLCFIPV
Sequence of CYP2D6 (P10635 whole entry): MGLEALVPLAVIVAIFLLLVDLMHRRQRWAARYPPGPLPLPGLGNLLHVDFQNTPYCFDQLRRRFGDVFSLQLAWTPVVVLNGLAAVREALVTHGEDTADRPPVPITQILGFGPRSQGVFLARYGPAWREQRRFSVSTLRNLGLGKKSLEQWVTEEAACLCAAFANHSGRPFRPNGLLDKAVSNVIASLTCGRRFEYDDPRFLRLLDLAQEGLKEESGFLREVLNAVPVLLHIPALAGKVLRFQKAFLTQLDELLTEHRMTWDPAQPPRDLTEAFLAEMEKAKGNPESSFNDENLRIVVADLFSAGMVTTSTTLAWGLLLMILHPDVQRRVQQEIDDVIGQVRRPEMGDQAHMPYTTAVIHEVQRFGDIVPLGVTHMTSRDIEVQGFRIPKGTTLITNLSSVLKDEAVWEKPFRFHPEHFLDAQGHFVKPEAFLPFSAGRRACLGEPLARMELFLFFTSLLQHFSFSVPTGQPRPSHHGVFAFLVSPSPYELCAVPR

Work on `CC(=O)N1CCC(C(=O)N2CCN3C(=O)c4cc(-c5ccccc5)ccc4NC(=O)C3C2)CC1` (centres unmarked) [MPOL_B_1, 13-(1-acetylpiperidine-4-carbonyl)-5-phenyl-1,9,13-triazatricyclo[9.4.0.03,8]pentadeca-3(8),4,6-triene-2,10-dione] yielded an IC50 [1] of 87 µM, an inhibition at 5 min, 50 µM (CYP2C19) of 19.4% and an inhibition at 5 min, 50 µM (CYP2C9) of 11.4%. For the same molecule, the inhibition at 5 min, 50 µM (CYP2B6) was 0%, the inhibition at 5 min, 50 µM (CYP3A4) was 22.5% and the fraction unbound at 6 h, 2 μM [2] was 0.525 ± 0.08. The “concentration of the drug in fecal samples” value ([3]; collected 24 hours after oral administration) was 5 to 10 mg/g, the AUC(0-t) [3, 14] was 2380 ± 1180 ng·h/mL and the Cmax [3, 14] was 416 ± 67 ng/mL. For the same molecule, the Tmax [3, 14] was 1.7 ± 0.6 h, the half-life [3, 14] was 5.7 ± 4.1 h and the “systemic bioavailability (dose proportionality of AUC)” value ([3]; mice, oral gavage 25, 50 and 100 mg kg^−1) was “became saturated at doses of 50 mg kg^−1 and above”. The inhibition at 50 µM (PCFT transporter) was 42%, the “Stability in mouse plasma” value [4] was greater than 90% after 4 h and the gross necropsy ([5]; group 2, 50 mg kg^−1) was “had an enlarged stomach when gross necropsy was performed, and another from the same group had dark patches on the lungs”. The gross necropsy ([5]; highest dose (100 mg kg^−1)) was “no organ pathologies or other abnormalities; also recorded: No abnormalities”, the body weight loss [5, 15] was “no significant body weight loss” and the signs of illness [5, 15] was “no signs of illness”. For the same molecule, the “Stability in human plasma” value [6] was greater than 90% after 4 h, the inhibition at 5 min, 50 µM (CYP1A2) was 5.2% and the Hep2 cells cytotoxicity (HepG2 cells) was “Not significant”. The inhibition at 5 min, 50 µM (CYP2C8) was 4.9%, the maximal lifespan (C. elegans strain N2; 50 μM) was 35 days and the maximal lifespan (C. elegans strain N2; 100 μM) was 35 days. The increase of lifespan (C. elegans strain N2; C. elegans) was “up to 30%”, the longer maximal lifespan (C. elegans strain N2; [16]) was roughly 30% and the longer mean lifespan (C. elegans strain N2; [16]) was roughly 30%. It also gave a Papp A→B at 2 h, 10 μM [7] of 0.37 ×10⁻⁶ cm/s, a Papp B→A at 2 h, 10 μM [7] of 7.17 ×10⁻⁶ cm/s and an inhibition at 5 min, 50 µM (CYP2D6) of 16.9%. The fraction unbound at 6 h, 2 μM [8] was 0.294 ± 0.059, the “Stability in human microsomes” value [9] was greater than 90% after 2 h and the “systemic bioavailability in rats, times lower than in mice” value [10] was “approximately 10 times”. For the same molecule, the Ames mutagenicity test [11] was “Not mutagenic”, the gross necropsy ([12]; group 1, 100 mg kg^−1) was “enlarged stomach and caecum and blood in the abdominal cavity” and the gross necropsy ([12]; highest dose (200 mg kg^−1)) was “no organ pathologies or other abnormalities”. The body weight loss [12, 15] was “no significant body weight loss”, the signs of illness [12, 15] was “no signs of illness” and the “Stability in mouse microsomes” value [13] was 83% after 2 h.
`Nc1nc2[nH]cc(CCc3ccc(C(=O)N[C@@H](CCC(=O)O)C(=O)O)cc3)c2c(=O)[nH]1` [pemetrexed, reference compound] showed an inhibition at 50 µM (PCFT transporter) of 62%.
For `Cc1ccc(NC(=O)N2Cc3[nH]cnc3C[C@H]2c2nc(-c3ccc4c(c3)OCO4)no2)cc1` [MPOL_D_1, (6S)-6-[3-(2H-1,3-benzodioxol-5-yl)-1,2,4-oxadiazol-5-yl]-N-(4-methylphenyl)3H,4H,5H,6H,7H-imidazo[4,5-c]pyridine-5-carboxamide], the effect on lifespan (C. elegans strain N2; dose range 1–100 μM, compared with MPOL_B_1) was “did not exhibit similar effects”.
